Measured values as given in publication PMC8516733 (Biomedicine & pharmacotherapy = Biomedecine & …, 2021).
pIC50: −log10 of the molar value. Several values for one entry are separate records, joined by “and”; a condition that tells them apart may be missing. Equal values may be shown once. Entries after “also recorded” stand apart in the source; their conditions may differ.

Key:
[1] = biological target: T1, cloned rat kappa opioid receptors (Rattus norvegicus, UniProt P34975); assay: cell-based; format: cell-based
T1 sequence (P34975 whole entry): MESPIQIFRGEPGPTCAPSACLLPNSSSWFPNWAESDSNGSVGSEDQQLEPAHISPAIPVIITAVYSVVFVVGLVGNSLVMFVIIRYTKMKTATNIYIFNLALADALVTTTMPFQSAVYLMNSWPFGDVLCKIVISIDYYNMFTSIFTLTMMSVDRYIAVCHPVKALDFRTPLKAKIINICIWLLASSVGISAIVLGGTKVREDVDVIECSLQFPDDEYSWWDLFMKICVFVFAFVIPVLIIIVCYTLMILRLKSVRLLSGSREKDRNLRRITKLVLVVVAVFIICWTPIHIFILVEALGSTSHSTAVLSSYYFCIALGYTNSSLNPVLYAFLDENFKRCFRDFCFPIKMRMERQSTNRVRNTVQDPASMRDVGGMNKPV

KOR = conditions: cited from earlier work; for Duration of action in vivo: after a single dose
[2] = biological target: cloned rat κappa opioid receptors (Rattus norvegicus, UniProt P34975); assay: Adenylyl cyclase assay; format: cell-based; conditions: relative to Dyn (1–13)NH2; 50 μM forskolin
Chain of cloned rat κappa opioid receptors (P34975 whole entry): as above
Summary of the method: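 CHO cells stably expressing the receptor were washed twice in F12 medium and labelled for 4 h with 12 μCi [3H]adenine. They were then incubated 40 min at 37 °C with forskolin, peptidase inhibitors (10 μM bestatin, 30 μM captopril, 50 μM l-leucyl-l-leucine) and test compound at 0.1–10,000 nM in 10-fold steps. The reaction was stopped with SDS/cAMP, then perchloric acid. [3H]cAMP was counted by scintillation, with [14C]cAMP used for recovery and crossover correction.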

[3] = biological target: T1, cloned rat kappa opioid receptors; format: biochemical

Row | Compound | Effect of the compound alone on FMP fluorescence [1] | Efficacy, adenylyl cyclase [2] | Efficacy, [35S]GTPγS [3] | Efficacy, FMP blue [1] | further results
1 | CC1C2Cc3ccc(O)cc3C1(C)CCN2CC1CC1 (single isomer, unassigned; (+)) [(+)-Cyclazocine, (+)-cyclazocine] | did not affect FMP fluorescence | – | – | – | –
2 | CC(C)[C@@H](CN1CC[C@@](C)(c2cccc(O)c2)[C@@H](C)C1)NC(=O)[C@H]1Cc2ccc(O)cc2CN1 [JDTic] | – | – | – | – | Duration of action in vivo (KOR): lasting weeks after a single dose
3 | CC(C)=CCN1CCC2(C)c3cc(O)ccc3CC1C2C (stereo not drawn) [Pentazocine, pentazocine] | – | – | – | – | Efficacy (relative) [1]: 0.44 ± 0.04; pIC50 [1]: 7.58
4 | Oc1ccc2c3c1O[C@H]1c4[nH]c5c(c4C[C@@]4(O)[C@@H](C2)N(CC2CC2)CC[C@]314)C[C@@]1(O)[C@H]2Cc3ccc(O)c4c3[C@@]1(CCN2CC1CC1)[C@H]5O4 [nor-BNI, nor-binaltorphimine] | Neither zyklophin nor nor-BNI alone influenced FMP fluorescence | – | – | – | Duration of action in vivo (KOR): lasting weeks after a single dose
5 | [N-Allyl-Tyr^1]zyklophin [JVA 3419] | – | 0.33 | 0.07 ± 0.17 | 0.15 ± 0.04 | –
6 | [N-Benzyl-Tyr^1,Dap(Ac)^8]Dyn A(1–11) amide [JVA 3416] | – | 1.0 | 0.26 ± 0.06 | 0.48 and 0.48 ± 0.10 | –
7 | [N-BenzylTyr^1,cyclo(D-Asp^5,Dap^8]Dyn (1–11) amide [Zyklophin] | Neither zyklophin nor nor-BNI alone influenced FMP fluorescence; also recorded: did not elicit a significant reduction in FMP fluorescence | 0.23 | 0 | 0 | Duration of antagonism (KOR; after systemic administration): less than 12 h; Kb ([1]; read-out: KB from Schild regression, antagonism of U50,488): 564 nM
8 | [N-Methyl-Tyr^1]zyklophin [JVA 3418] | – | 0.58 | 0.10 ± 0.10 | 0.14 ± 0.03 | –
9 | zyklophin-(1–8) [JVA 3413] | – | 0.35 | 0.07 ± 0.14 | 0.22 ± 0.04 | –
